Measured values: ChEMBL document CHEMBL2311305, “Antiproliferative potency of novel benzofuran-2-carboxamides on tumour cell lines: cell death mechanisms and determination of crystal structure” (Eur J Med Chem, 2013)
The source made the active and inactive calls. The calls are words filed in the database; no cut-off is given here.

Legend:
SW-620 [1] = test: Induction of cell cycle arrest in human SW620 cells assessed as G2/M phase cells at 5 uM after 24 hrs by PI-staining based flow cytometric analysis (reference value: 9.3 +/- 2.6%); assay type: functional
SW-620 [2] = test: Induction of cell cycle arrest in human SW620 cells assessed as G2/M phase cells at 5 uM after 48 hrs by PI-staining based flow cytometric analysis (reference value: 8.5 +/- 1.6%); assay type: functional
SW-620 [3] = test: Induction of cell cycle arrest in human SW620 cells assessed as G1 phase cells at 5 uM after 24 hrs by PI-staining based flow cytometric analysis (reference value: 52.6 +/- 2.3%); assay type: functional
SW-620 [4] = test: Induction of apoptosis in human SW620 cells assessed as caspase3 activation at 10 uM after 24 to 48 hrs by caspase protease assay; assay type: functional, cell-based
In short: (§1)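 Compound at 5 µM on SK-BR-3 and 10 µM on SW620. Cells harvested after 24 and 48 h, washed in PBS, lysed 10 min on ice, centrifuged. Lysate diluted to 3 mg/mL protein and mixed with DTT-containing reaction buffer and caspase-3, -8 or -9 substrate. Incubated 90 min at 37 °C in the dark. Absorbance read at 405 nm, duplicates, compared with untreated control.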

SW-620 [5] = test: Induction of cell cycle arrest in human SW620 cells assessed as G1 phase cells at 5 uM after 48 hrs by PI-staining based flow cytometric analysis (reference value: 49.9 +/- 1.4%); assay type: functional
SW-620 [6] = test: Induction of cell cycle arrest in human SW620 cells assessed as subG1 phase cells at 5 uM after 48 hrs by PI-staining based flow cytometric analysis (reference value: 5.8 +/- 0.3%); assay type: functional
SW-620 [7] = test: Induction of cell cycle arrest in human SW620 cells assessed as S phase cells at 5 uM after 24 hrs by PI-staining based flow cytometric analysis (reference value: 38.3 +/- 0.4%); assay type: functional
SW-620 [8] = test: Induction of cell cycle arrest in human SW620 cells assessed as subG1 phase cells at 5 uM after 24 hrs by PI-staining based flow cytometric analysis (reference value: 18.1 +/- 3.8%); assay type: functional
SW-620 [9] = test: Induction of cell cycle arrest in human SW620 cells assessed as G1 phase cells at 10 uM after 48 hrs by PI-staining based flow cytometric analysis (reference value: 49.9 +/- 1.4%); assay type: functional
SW-620 [10] = test: Induction of cell cycle arrest in human SW620 cells assessed as subG1 phase cells at 10 uM after 48 hrs by PI-staining based flow cytometric analysis (reference value: 5.8 +/- 0.3%); assay type: functional
SW-620 [11] = test: Induction of cell cycle arrest in human SW620 cells assessed as subG1 phase cells at 10 uM after 24 hrs by PI-staining based flow cytometric analysis (reference value: 18.1 +/- 3.8%); assay type: functional
MIA PaCa-2 = test: Cytotoxicity against human MIAPaCa2 cells after 72 hrs by MTT assay; assay type: functional, cell-based
In short: (§2)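 Cells seeded at 3000-6000 per well on day 0, according to cell line doubling time. Compound added in five 10-fold dilutions, 72-h incubation, then MTT colorimetric read-out. Absorbances converted to percentage growth by NCI formulae. IC50 obtained by linear regression between the concentrations bracketing PG 50; ">100" assigned when no concentration reaches it. Quadruplicate points, three independent experiments.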

SK-BR-3 = test: Cytotoxicity against human SKBR3 cells after 72 hrs by MTT assay; assay type: functional, cell-based; conditions: SK-BR-3, 72 h; in short: as §2
SW-620 [12] = test: Induction of cell cycle arrest in human SW620 cells assessed as S phase cells at 10 uM after 24 hrs by PI-staining based flow cytometric analysis (reference value: 38.3 +/- 0.4%); assay type: functional
SW-620 [13] = test: Induction of cell cycle arrest in human SW620 cells assessed as S phase cells at 10 uM after 48 hrs by PI-staining based flow cytometric analysis (reference value: 41.6 +/- 0.3%); assay type: functional
SW-620 [14] = test: Induction of apoptosis in human SW620 cells assessed as caspase9 activation at 10 uM after 24 to 48 hrs by caspase protease assay; assay type: functional, cell-based; in short: as §1
SW-620 [15] = test: Induction of cell cycle arrest in human SW620 cells assessed as G2/M phase cells at 10 uM after 48 hrs by PI-staining based flow cytometric analysis (reference value: 8.5 +/- 1.6%); assay type: functional
HeLa = test: Cytotoxicity against human HeLa cells after 72 hrs by MTT assay; assay type: functional, cell-based; conditions: Homo sapiens, HeLa, 72 h; in short: as §2
SW-620 [16] = test: Induction of cell cycle arrest in human SW620 cells assessed as S phase cells at 5 uM after 48 hrs by PI-staining based flow cytometric analysis (reference value: 41.6 +/- 0.3%); assay type: functional
MCF7 = test: Cytotoxicity against human MCF7 cells after 72 hrs by MTT assay; assay type: functional, cell-based; in short: as §2
SW-620 [17] = test: Induction of cell cycle arrest in human SW620 cells assessed as G1 phase cells at 10 uM after 24 hrs by PI-staining based flow cytometric analysis (reference value: 52.6 +/- 2.3%); assay type: functional
WI-38 = test: Cytotoxicity against human WI38 cells after 72 hrs by MTT assay; assay type: cell-based; conditions: Homo sapiens, WI-38, 72 h; in short: as §2
SW-620 [18] = test: Induction of cell cycle arrest in human SW620 cells assessed as G2/M phase cells at 10 uM after 24 hrs by PI-staining based flow cytometric analysis (reference value: 9.3 +/- 2.6%); assay type: functional
SW-620 [19] = test: Cytotoxicity against human SW620 cells after 72 hrs by MTT assay; assay type: functional, cell-based; conditions: Homo sapiens, SW-620, 72 h; in short: as §2

| SMILES | IC50 (MIA PaCa-2; Homo sapiens, MIA PaCa-2, 72 h) | IC50 (SK-BR-3) | IC50 (HeLa) | IC50 (MCF7; Homo sapiens, MCF7, 72 h) | IC50 (WI-38) | IC50 (SW-620 [19]) | further results |
| --- | --- | --- | --- | --- | --- | --- | --- |
| CC(=O)Nc1ccc(NC(=O)c2cc3ccccc3o2)cn1 | 3.1 µM | 59.8 µM | 0.9 µM | 7.6 µM | 0.4 µM | 1.1 µM | Activity (SW-620 [1]): 10.7%; Activity (SW-620 [2]): 11.2%; Activity (SW-620 [3]): 46.8%; Activity (SW-620 [4]): Active; Activity (SW-620 [5]): 43.9%; Activity (SW-620 [6]): 4.7%; Activity (SW-620 [7]): 42.6%; Activity (SW-620 [8]): 18.1%; Activity (SW-620 [9]): 45.2%; Activity (SW-620 [10]): 4.3%; Activity (SW-620 [11]): 18.2%; Activity (SW-620 [12]): 31.4%; Activity (SW-620 [13]): 45.4%; Activity (SW-620 [14]): Active; Activity (SW-620 [15]): 9.5%; Activity (SW-620 [16]): 44.9%; Activity (SW-620 [17]): 43.5%; Activity (SW-620 [18]): 25.3% |
| N#Cc1ccc2nc(NC(=O)c3cc4ccccc4o3)[nH]c2c1 | > 100 µM | > 100 µM | > 100 µM | > 100 µM | 9.1 µM | 9.2 µM | – |
| CN(C)c1ccc(NC(=O)c2cc3ccccc3o2)cc1 | – | > 100 µM | 49.1 µM | – | 81.2 µM | 54.2 µM | IC50 (MIA PaCa-2; mia paca-2): 49.6 µM; IC50 (MCF7; mcf7): 8.5 µM |
| N#Cc1ccc(NC(=O)c2cc3ccccc3o2)nc1 | 44.7 µM | > 100 µM | 23.9 µM | 5.3 µM | 52.4 µM | 69.2 µM | – |
| N#Cc1ccc(NC(=O)c2cc3ccccc3o2)cc1 | 27.1 µM | 34.2 µM | 7.6 µM | 7.6 µM | 7.9 µM | 7.4 µM | – |
| O=C(Nc1nc2ccc([N+](=O)[O-])cc2s1)c1cc2ccccc2o1 | > 100 µM | > 100 µM | 17.5 µM | 63.9 µM | 72.9 µM | > 100 µM | – |
| CC(=O)Nc1ccc(NC(=O)c2cc3ccccc3o2)cc1 | > 100 µM | > 100 µM | 77.3 µM | 45.1 µM | 71.2 µM | > 100 µM | – |
| O=C(Nc1nc2ccc(C3=NCCN3)cc2s1)c1cc2ccccc2o1 | 97.1 µM | > 100 µM | 59.8 µM | 50.9 µM | 59.2 µM | 56.4 µM | – |
